ChEMBL document CHEMBL3585281, “Antibacterial Labdane Diterpenoids from Vitex vestita” (2015)
In brackets after ≈: the same amount, converted by molar mass.

Key:
Type in all cases: functional
[1] = tested on: Staphylococcus intermedius; experiment: Antibacterial activity against Staphylococcus intermedius N987 after 18 hrs by agar dilution method
Outline: (§1)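 Agar-dilution MIC against Gram-positive strains. Compounds in DMSO, geometric dilutions giving final 100−0.75 mg/L in Mueller Hinton agar. Strains grown 18 h at 37 °C in trypticase soy broth, diluted in sterile water, spotted by Steers inoculator (about 1000 UFC/spot). Plates incubated 18 h at 37 °C; DMSO blank; ofloxacin positive control. MIC = lowest concentration with no visible growth.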

Enterococcus durans = experiment: Antibacterial activity against Enterococcus durans CIP 104999 after 18 hrs by agar dilution method; outline: as §1
[2] = tested on: Enterococcus casseliflavus; experiment: Antibacterial activity against Enterococcus casseliflavus N487 after 18 hrs by agar dilution method; outline: as §1
Enterococcus faecium [3] = experiment: Antibacterial activity against Enterococcus faecium N507 after 18 hrs by agar dilution method; outline: as §1
Enterococcus faecalis [4] = experiment: Antibacterial activity against Enterococcus faecalis N518 after 18 hrs by agar dilution method; outline: as §1
Enterococcus faecium [5] = experiment: Antibacterial activity against Enterococcus faecium CIP 103014 after 18 hrs by agar dilution method; outline: as §1
Listeria innocua = experiment: Antibacterial activity against Listeria innocua E044 after 18 hrs by agar dilution method; outline: as §1
Bacillus spizizenii = experiment: Antibacterial activity against Bacillus subtilis ATCC 6633 after 18 hrs by agar dilution method; outline: as §1
Listeria monocytogenes [6] = experiment: Antibacterial activity against Listeria monocytogenes N851 after 18 hrs by agar dilution method; outline: as §1
Enterococcus faecium [7] = experiment: Antibacterial activity against Enterococcus faecium N490 after 18 hrs by agar dilution method; outline: as §1
[8] = tested on: Staphylococcus saprophyticus; experiment: Antibacterial activity against Staphylococcus saprophyticus E260 after 18 hrs by agar dilution method; outline: as §1
Corynebacterium striatum = experiment: Antibacterial activity against Corynebacterium striatum N840 after 18 hrs by agar dilution method; outline: as §1
Bacillus cereus [9] = experiment: Antibacterial activity against Bacillus cereus N349 after 18 hrs by agar dilution method; outline: as §1
Bacillus cereus [10] = experiment: Antibacterial activity against Bacillus cereus CIP 6624 after 18 hrs by agar dilution method; outline: as §1
[11] = tested on: Enterococcus casseliflavus; experiment: Antibacterial activity against Enterococcus casseliflavus CIP 103018 after 18 hrs by agar dilution method; outline: as §1
Enterococcus faecium [12] = experiment: Antibacterial activity against Enterococcus faecium N733 after 18 hrs by agar dilution method; outline: as §1
Staphylococcus aureus [13] = experiment: Antibacterial activity against Staphylococcus aureus CIP 5710 after 18 hrs by agar dilution method; outline: as §1
Staphylococcus aureus [14] = experiment: Antibacterial activity against Staphylococcus aureus CIP 53156 after 18 hrs by agar dilution method; outline: as §1
Bacillus cereus [15] = experiment: Antibacterial activity against Bacillus cereus N258 after 18 hrs by agar dilution method; outline: as §1
Staphylococcus aureus [16] = experiment: Antibacterial activity against Staphylococcus aureus CIP 7625 after 18 hrs by agar dilution method; outline: as §1
Enterococcus faecium [17] = experiment: Antibacterial activity against Enterococcus faecium CIP 107387 after 18 hrs by agar dilution method; outline: as §1
Staphylococcus aureus [18] = experiment: Antibacterial activity against Staphylococcus aureus CIP 53154 after 18 hrs by agar dilution method; outline: as §1
Enterococcus faecalis [19] = experiment: Antibacterial activity against Enterococcus faecalis CIP 104676 after 18 hrs by agar dilution method; outline: as §1
Staphylococcus aureus [20] = experiment: Antibacterial activity against Staphylococcus aureus CRBIP 2121 after 18 hrs by agar dilution method; outline: as §1
Staphylococcus aureus [21] = experiment: Antibacterial activity against Staphylococcus aureus ATCC 9144 oxford after 18 hrs by agar dilution method; outline: as §1
Enterococcus faecium [22] = experiment: Antibacterial activity against Enterococcus faecium N823 after 18 hrs by agar dilution method; outline: as §1
Enterococcus gallinarum [23] = experiment: Antibacterial activity against Enterococcus gallinarum N492 after 18 hrs by agar dilution method; outline: as §1
Listeria monocytogenes [24] = experiment: Antibacterial activity against Listeria monocytogenes N783 after 18 hrs by agar dilution method; outline: as §1
Enterococcus avium = experiment: Antibacterial activity against Enterococcus avium CIP 104053 after 18 hrs by agar dilution method; outline: as §1
Enterococcus gallinarum [25] = experiment: Antibacterial activity against Enterococcus gallinarum CIP 105985 after 18 hrs by agar dilution method; outline: as §1
Streptococcus agalactiae = experiment: Antibacterial activity against Streptococcus agalactiae CIP 103227 after 18 hrs by agar dilution method; outline: as §1
Enterococcus faecalis [26] = experiment: Antibacterial activity against Enterococcus faecalis N491 after 18 hrs by agar dilution method; outline: as §1
[27] = tested on: Staphylococcus epidermidis; experiment: Antibacterial activity against Staphylococcus epidermidis CIP 53124 after 18 hrs by agar dilution method; outline: as §1
Mammaliicoccus sciuri = experiment: Antibacterial activity against Staphylococcus sciuri N993 after 18 hrs by agar dilution method; outline: as §1
[28] = tested on: Staphylococcus haemolyticus; experiment: Antibacterial activity against Staphylococcus haemolyticus CIP 8156 after 18 hrs by agar dilution method; outline: as §1
Staphylococcus aureus [29] = experiment: Antibacterial activity against Staphylococcus aureus CIP 483 after 18 hrs by agar dilution method; outline: as §1
Enterococcus faecalis [30] = experiment: Antibacterial activity against Enterococcus faecalis N520 after 18 hrs by agar dilution method; outline: as §1
Enterococcus hirae = experiment: Antibacterial activity against Enterococcus hirae CIP 5855 after 18 hrs by agar dilution method; outline: as §1
Enterococcus gallinarum [31] = experiment: Antibacterial activity against Enterococcus gallinarum N489 after 18 hrs by agar dilution method; outline: as §1
[32] = tested on: Staphylococcus saprophyticus; experiment: Antibacterial activity against Staphylococcus saprophyticus CIP 76125 after 18 hrs by agar dilution method; outline: as §1
Bacillus cereus [33] = experiment: Antibacterial activity against Bacillus cereus N190 after 18 hrs by agar dilution method; outline: as §1
[34] = tested on: Staphylococcus lugdunensis; experiment: Antibacterial activity against Staphylococcus lugdunensis ATCC 43809 after 18 hrs by agar dilution method; outline: as §1
Listeria monocytogenes [35] = experiment: Antibacterial activity against Listeria monocytogenes CIP 103575 after 18 hrs by agar dilution method; outline: as §1
Listeria monocytogenes [36] = experiment: Antibacterial activity against Listeria monocytogenes N836 after 18 hrs by agar dilution method; outline: as §1
Enterococcus faecalis [37] = experiment: Antibacterial activity against Enterococcus faecalis CIP 103214 after 18 hrs by agar dilution method; outline: as §1
Staphylococcus aureus [38] = experiment: Antibacterial activity against Staphylococcus aureus ATCC 25923 after 18 hrs by agar dilution method; outline: as §1

GENTAMICIN
MIC [1]: 139 µM
MIC (Enterococcus durans): 17 µM
MIC [2]: 9 µM
MIC (Enterococcus faecium [3]): > 278000 nM
MIC (Enterococcus faecalis [4]): 70 µM
MIC (Enterococcus faecium [5]): 17 µM
MIC (Listeria innocua): 1000 nM
MIC (Bacillus spizizenii): 300 nM
MIC (Listeria monocytogenes [6]): 1000 nM
MIC (Enterococcus faecium [7]): > 278 µM
MIC [8]: < 140 nM
MIC (Corynebacterium striatum): > 278000 nM
MIC (Bacillus cereus [9]): 2000 nM
MIC (Bacillus cereus [10]): 1000 nM
MIC [11]: 9 µM
MIC (Enterococcus faecium [12]): > 278 µM
MIC (Staphylococcus aureus [13]): 1000 nM
MIC (Staphylococcus aureus [14]): 1000 nM
MIC (Bacillus cereus [15]): 2000 nM
MIC (Staphylococcus aureus [16]): 1000 nM
MIC (Enterococcus faecium [17]): > 278 µM
MIC (Staphylococcus aureus [18]): 4000 nM
MIC (Enterococcus faecalis [19]): > 278 µM
MIC (Staphylococcus aureus [20]): > 278000 nM
MIC (Staphylococcus aureus [21]): 500 nM
MIC (Enterococcus faecium [22]): > 278 µM
MIC (Enterococcus gallinarum [23]): 17 µM
MIC (Listeria monocytogenes [24]): 1000 nM
MIC (Enterococcus avium): 2000 nM
MIC (Enterococcus gallinarum [25]): 17 µM
MIC (Streptococcus agalactiae; ATCC 13813): 2000 nM
MIC (Enterococcus faecalis [26]): > 278 µM
MIC [27]: 500 nM
MIC (Mammaliicoccus sciuri): < 140 nM
MIC [28]: < 140 nM
MIC (Staphylococcus aureus [29]): 1000 nM
MIC (Enterococcus faecalis [30]): > 278000 nM
MIC (Enterococcus hirae): 35 µM
MIC (Enterococcus gallinarum [31]): 4 µM
MIC [32]: 300 nM
MIC (Bacillus cereus [33]): 1000 nM
MIC [34]: 500 nM
MIC (Listeria monocytogenes [35]): 1000 nM
MIC (Listeria monocytogenes [36]): 1000 nM
MIC (Enterococcus faecalis [37]): 35 µM
MIC (Staphylococcus aureus [38]): 1000 nM

CN[C@H](CC(C)C)C(=O)N[C@H]1C(=O)N[C@@H](CC(N)=O)C(=O)N[C@H]2C(=O)N[C@H]3C(=O)N[C@H](C(=O)N[C@H](C(=O)O)c4cc(O)cc(O)c4-c4cc3ccc4O)[C@H](O)c3ccc(c(Cl)c3)Oc3cc2cc(c3O[C@@H]2O[C@H](CO)[C@@H](O)[C@H](O)[C@H]2O[C@H]2C[C@](C)(N)[C@H](O)[C@H](C)O2)Oc2ccc(cc2Cl)[C@H]1O [VANCOMYCIN]
MIC ([1]; N987, 18 h): 0.6 µM (≈ 0.87 µg/mL)
MIC (Enterococcus durans; CIP 104999, 18 h): 0.3 µM (≈ 0.435 µg/mL)
MIC ([2]; N487, 18 h): 2.7 µM (≈ 3.91 µg/mL)
MIC (Enterococcus faecium [3]; N507, 18 h): 600 nM (≈ 0.87 µg/mL)
MIC (Enterococcus faecalis [4]; N518, 18 h): 0.6 µM (≈ 0.87 µg/mL)
MIC (Enterococcus faecium [5]; CIP 103014, 18 h): 0.3 µM (≈ 0.435 µg/mL)
MIC (Listeria innocua; E044, 18 h): 300 nM (≈ 0.435 µg/mL)
MIC (Bacillus spizizenii; ATCC 6633, 18 h): 100 nM (≈ 0.145 µg/mL)
MIC (Listeria monocytogenes [6]; N851, 18 h): 300 nM (≈ 0.435 µg/mL)
MIC (Enterococcus faecium [7]; N490, 18 h): 22 µM (≈ 31.9 µg/mL)
MIC ([8]; E260, 18 h): 600 nM (≈ 0.87 µg/mL)
MIC (Corynebacterium striatum; N840, 18 h): 300 nM (≈ 0.435 µg/mL)
MIC (Bacillus cereus [9]; N349, 18 h): 600 nM (≈ 0.87 µg/mL)
MIC (Bacillus cereus [10]; CIP 6624, 18 h): 300 nM (≈ 0.435 µg/mL)
MIC ([11]; CIP 103018, 18 h): 2.7 µM (≈ 3.91 µg/mL)
MIC (Enterococcus faecium [12]; N733, 18 h): > 86 µM
MIC (Staphylococcus aureus [13]; CIP 5710, 18 h): 600 nM (≈ 0.87 µg/mL)
MIC (Staphylococcus aureus [14]; CIP 53156, 18 h): 300 nM (≈ 0.435 µg/mL)
MIC (Bacillus cereus [15]; N258, 18 h): 300 nM (≈ 0.435 µg/mL)
MIC (Staphylococcus aureus [16]; CIP 7625, 18 h): 2700 nM (≈ 3.91 µg/mL)
MIC (Enterococcus faecium [17]; CIP 107387, 18 h): > 86 µM
MIC (Staphylococcus aureus [18]; CIP 53154, 18 h): 600 nM (≈ 0.87 µg/mL)
MIC (Enterococcus faecalis [19]; CIP 104676, 18 h): 5 µM (≈ 7.25 µg/mL)
MIC (Staphylococcus aureus [20]; CRBIP 2121, 18 h): 2700 nM (≈ 3.91 µg/mL)
MIC (Staphylococcus aureus [21]): 200 nM (≈ 0.29 µg/mL)
MIC (Enterococcus faecium [22]; N823, 18 h): > 86 µM
MIC (Enterococcus gallinarum [23]; N492, 18 h): 5 µM (≈ 7.25 µg/mL)
MIC (Listeria monocytogenes [24]; N783, 18 h): 300 nM (≈ 0.435 µg/mL)
MIC (Enterococcus avium; CIP 104053, 18 h): 300 nM (≈ 0.435 µg/mL)
MIC (Enterococcus gallinarum [25]; CIP 105985, 18 h): 5 µM (≈ 7.25 µg/mL)
MIC (Streptococcus agalactiae; ATCC 13813, 18 h): 300 nM (≈ 0.435 µg/mL)
MIC (Enterococcus faecalis [26]; N491, 18 h): > 86 µM
MIC ([27]; CIP 53124, 18 h): 600 nM (≈ 0.87 µg/mL)
MIC (Mammaliicoccus sciuri; N993, 18 h): 600 nM (≈ 0.87 µg/mL)
MIC ([28]; CIP 8156, 18 h): 600 nM (≈ 0.87 µg/mL)
MIC (Staphylococcus aureus [29]; CIP 483, 18 h): 600 nM (≈ 0.87 µg/mL)
MIC (Enterococcus faecalis [30]; N520, 18 h): 600 nM (≈ 0.87 µg/mL)
MIC (Enterococcus hirae; CIP 5855, 18 h): 0.3 µM (≈ 0.435 µg/mL)
MIC (Enterococcus gallinarum [31]; N489, 18 h): 5 µM (≈ 7.25 µg/mL)
MIC ([32]; CIP 76125, 18 h): 600 nM (≈ 0.87 µg/mL)
MIC (Bacillus cereus [33]; N190, 18 h): 300 nM (≈ 0.435 µg/mL)
MIC ([34]; ATCC 43809, 18 h): 600 nM (≈ 0.87 µg/mL)
MIC (Listeria monocytogenes [35]; CIP 103575, 18 h): 300 nM (≈ 0.435 µg/mL)
MIC (Listeria monocytogenes [36]; N836, 18 h): 300 nM (≈ 0.435 µg/mL)
MIC (Enterococcus faecalis [37]; CIP 103214, 18 h): 1.3 µM (≈ 1.88 µg/mL)
MIC (Staphylococcus aureus [38]; ATCC 25923, 18 h): 600 nM (≈ 0.87 µg/mL)
